Results from ChEMBL document CHEMBL4190199, “Antimalarial Activities of Alkyl Cyclohexenone Derivatives Isolated from the Leaves of Poupartia borbonica” (J Nat Prod, 2017).
Converted amounts (≈) assume the structure as drawn.

Tests used:
[1] = Selectivity index, ratio of IC50 for human WI38 cells to IC50 for asexual erythrocyte stage of chloroquine-resistant Plasmodium falciparum W2 infected in human red blood cells; type: toxicity, cell-based; details: read-out: Ratio IC50
Danio rerio [2] = species: Danio rerio; assay: Toxicity in 72 hrs post fertilized zebra fish embryo assessed as morphological changes at 1 ug/ml replaced once daily for 3 days; type: organism-based; details: zebrafish, in vivo
Outline: (§1)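 Dechorionated zebrafish embryos, 25 per condition, duplicate geometric series. The first step spanned 10 to 0.001 µg/mL and the second was narrowed to 10 to 1 µg/mL. Compound was diluted from DMSO in fish medium, final DMSO at most 0.4%. Treatment was renewed daily for 3 days, with untreated and 0.4% DMSO controls. Embryos were observed daily until 72 hpf.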

Danio rerio [3] = species: Danio rerio; assay: Toxicity in 24 to 72 hrs post fertilized zebra fish embryo assessed as embryo disintegration at 3 to 10 ug/ml replaced once daily for 3 days; type: organism-based; details: zebrafish, in vivo; outline: as §1
Danio rerio [4] = species: Danio rerio; assay: Toxicity in 72 hrs post fertilized zebra fish embryo assessed as decrease in pericardial function measured after third treatment dose replaced once daily for 3 days; type: organism-based; details: zebrafish, in vivo; outline: as §1
Danio rerio [5] = species: Danio rerio; assay: Toxicity in 72 hrs post fertilized zebra fish embryo assessed as mortality at 1 ug/ml replaced once daily for 3 days; type: organism-based; details: zebrafish, in vivo; outline: as §1
Plasmodium falciparum [6] = assay: Antiplasmodial activity against asexual erythrocyte stage of chloroquine-resistant Plasmodium falciparum W2 infected in human red blood cells after 48 hrs by lactate dehydrogenase assay; type: functional, organism-based; details: W2, 48 h
Outline: (§2)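 P. falciparum asexual blood stages in human A+ erythrocytes, RPMI 1640 with HEPES, NaHCO3, glutamine, glucose, hypoxanthine, gentamycin and 10% human A+ serum. Parasitemia 2%, hematocrit 1%. Eight 2-fold dilutions in triplicate, DMSO at most 1%. After 48 h, growth read by pLDH activity. Artemisinin positive control. IC50 read from graphs.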

Danio rerio [7] = species: Danio rerio; assay: Toxicity in 72 hrs post fertilized zebra fish embryo assessed as death measured after third treatment dose replaced once daily for 3 days; type: organism-based; details: zebrafish, in vivo; outline: as §1
Danio rerio [8] = species: Danio rerio; assay: Toxicity in 24 to 72 hrs post fertilized zebra fish embryo assessed as death at 3 to 10 ug/ml measured within 1 day post dose; type: organism-based; details: zebrafish, in vivo; outline: as §1
HeLa = assay: Cytotoxicity against human HeLa cells after 48 hrs by WST-1 assay; type: functional, cell-based
Outline: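 HeLa cells seeded at 6000 per well in medium containing test compounds and incubated 48 h. WST-1 then added for 30 min at 37 °C, absorbance read at 450 nm. Results expressed as percent of untreated control cells; IC50 taken from graphs.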

[9] = Toxicity in 48 hrs post fertilized zebra fish embryo assessed as embryo mortality at 2 ug/ml replaced once daily for 3 days; type: organism-based, Danio rerio; details: zebrafish, in vivo; read-out: Activity; outline: as §1
WI-38 = assay: Cytotoxicity against human WI38 cells after 48 hrs by WST-1 assay; type: cell-based; details: WI-38, 48 h
Plasmodium berghei [10] = assay: Antimalarial activity against Plasmodium berghei NK173 infected in Swiss mouse assessed as inhibition of parasitemia at 15 mg/kg, ip qd administered 4 hrs post infection for 3 days measured on day 7 by Giemsa staining based microscopy relative to control; type: functional
Outline: (§3)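 Female Swiss mice (10 weeks, 25 ± 2 g), groups of five, infected ip with 2 × 10^7 P. berghei NK173 parasitized red cells. 15 mg/kg ip in 7% Tween 80/3% EtOH in sterile water, first dose 4 h post-infection (day 0), then once daily for 3 more days. Parasitemia read on Giemsa-stained tail-blood thin smears (≥500 erythrocytes). Inhibition calculated against vehicle controls at days 5 and 7.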

Danio rerio [11] = species: Danio rerio; assay: Toxicity in 24 to 72 hrs post fertilized zebra fish embryo assessed as bradycardia at 2 to 2.5 ug/ml replaced once daily for 3 days; type: organism-based; details: zebrafish, in vivo; outline: as §1
Plasmodium falciparum [12] = assay: Antiplasmodial activity against asexual erythrocyte stage of chloroquine-sensitive Plasmodium falciparum 3D7 infected in human red blood cells after 48 hrs by lactate dehydrogenase assay; type: functional, organism-based; details: 3D7, 48 h; outline: as §2
[13] = Hemolytic activity in human RBC at 10 ug/ml after 1 hr relative to control; type: ADME, cell-based, Erythrocyte; details: red blood cells, read-out: Activity
Outline: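 Human A+ erythrocytes, 10% (v/v) in PBS, incubated in triplicate with compounds at final 10 µg/mL (DMSO <1%) for 1 h at room temperature with agitation. Mixtures centrifuged 5 min at 2000 rpm, supernatant absorbance read at 550 nm. 1% (v/v) Triton X-100 served as 100% lysis and PBS as 0% lysis.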

[14] = Selectivity index, ratio of IC50 for human WI38 cells to IC50 for asexual erythrocyte stage of chloroquine-sensitive Plasmodium falciparum 3D7 infected in human red blood cells; type: toxicity, cell-based; details: read-out: Ratio IC50
Danio rerio [15] = species: Danio rerio; assay: Toxicity in 72 hrs post fertilized zebra fish embryo assessed as cumulative mortality measured after third treatment dose replaced once daily for 3 days; type: organism-based; details: zebrafish, in vivo; outline: as §1
Plasmodium berghei [16] = assay: Antimalarial activity against Plasmodium berghei NK173 infected in Swiss mouse assessed as inhibition of parasitemia at 15 mg/kg, ip qd administered 4 hrs post infection for 3 days measured on day 5 by Giemsa staining based microscopy relative to control; type: functional; outline: as §3
Mus musculus = assay: Toxicity in Swiss mouse assessed as mortality at 15 mg/kg, ip qd measured on day 7; type: organism-based; details: in vivo
Danio rerio [17] = species: Danio rerio; assay: Toxicity in 24 to 72 hrs post fertilized zebra fish embryo assessed as death at 10 ug/ml measured within 1 day post dose; type: organism-based; details: zebrafish, in vivo; outline: as §1
Danio rerio [18] = species: Danio rerio; assay: Toxicity in 24 to 72 hrs post fertilized zebra fish embryo assessed as percentage of bradycardia developed embryos at 2 to 2.5 ug/ml replaced once daily for 3 days measured each day until 72 hrs post fertilization; type: organism-based; details: zebrafish, in vivo
Outline: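 Dechorionated zebrafish embryos, 25 per condition, exposed from 24 hpf. Compound in DMSO diluted in zebrafish medium (final DMSO at most 0.4%). Treatment replaced once daily for 3 days, with a narrowed 10–1 µg/mL range run in duplicate. Embryos observed daily to 72 hpf for mortality, disintegration, bradycardia and morphology. Untreated and 0.4% DMSO groups of 25 served as controls.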

Danio rerio [19] = species: Danio rerio; assay: Toxicity in 72 hrs post fertilized zebra fish embryo assessed as body axis deformation measured after third treatment dose replaced once daily for 3 days; type: organism-based; details: zebrafish, in vivo; outline: as §1
Danio rerio [20] = species: Danio rerio; assay: Toxicity in 48 hrs post fertilized zebra fish embryo assessed as cumulative mortality at 1 to 10 ug/ml replaced once daily for 3 days; type: organism-based; details: zebrafish, in vivo, 72 h; outline: as §1
Plasmodium falciparum [21] = assay: Antiplasmodial activity against chloroquine-sensitive Plasmodium falciparum F32-Tanzania after 48 hrs by [3H]-hypoxanthine incorporation assay; type: functional, organism-based

Structure (SMILES) | selectivity ratio [1] | IC50 (Plasmodium falciparum [6]) [µg/mL] | IC50 (HeLa) [µg/mL] | IC50 (WI-38) [µg/mL] | IC50 (Plasmodium falciparum [12]) [nM] | hemolysis at 1 h, 10 ug/ml [13] [%] | selectivity ratio [14] | other results
CCCCCC/C=C\CCCCCCC[C@@H]1C[C@@]2(O)CC(=O)C=C[C@@]2(O)O1 | 2.86 | 0.21 to 0.55 (≈ 0.555 to 1.45 µM) | 0.8 to 2.1 (≈ 2.11 to 5.55 µM) | 0.6 to 1.58 (≈ 1.58 to 4.17 µM) | 340 to 900 | < 1 | 1.76 | Activity (Danio rerio [2]): Non-Toxic; Activity (Danio rerio [3]): Toxic; Activity (Danio rerio [4]): Toxic; Activity (Danio rerio [5]): Non-Toxic; Activity (Danio rerio [7]): Toxic; Activity (Danio rerio [8]): Toxic; mortality at 72 h, 2 ug/ml [9]: 60%; inhibition in vivo at 15 mg/kg (Plasmodium berghei [10]): 69.5%; Activity (Danio rerio [11]): Toxic; Activity (Danio rerio [15]): Toxic; inhibition in vivo at 15 mg/kg (Plasmodium berghei [16]): 59.1%; Activity (Mus musculus): Toxic; Activity (Danio rerio [17]): Toxic; Activity (Danio rerio [18]): 5%; Activity (Danio rerio [19]): Toxic; Activity (Danio rerio [20]): Toxic
C[C@@H]1CC[C@H]2[C@@H](C)C(=O)O[C@@H]3O[C@@]4(C)CC[C@@H]1[C@]32OO4 [ARTEMISININ] | – | 0.01 to 0.035 (≈ 0.0354 to 0.124 µM) | – | – | 4 to 14 | – | – | –
CCCCCC/C=C\CCCCCCCC(O)C[C@]1(O)C=C[C@@H](O)[C@@H](O)C1 (stereo partly drawn) | – | – | – | – | – | – | – | IC50 (Plasmodium falciparum [21]): 86.4 µg/mL (≈ 226 µM)
CC[C@@]1(O)C(=O)OCc2c1cc1n(c2=O)Cc2cc3ccccc3nc2-1 [CAMPTOTHECIN] | – | – | 0.08 to 0.23 (≈ 0.23 to 0.66 µM) | 0.03 to 0.086 (≈ 0.0861 to 0.247 µM) | – | – | – | –
CCCCCC/C=C\CCCCCCCC(=O)C[C@@]1(O)C=CC(=O)[C@@H](O)C1 | 2.1 | 0.48 to 1.27 (≈ 1.27 to 3.35 µM) | 1.31 to 3.45 (≈ 3.46 to 9.11 µM) | 1.01 to 2.66 (≈ 2.67 to 7.03 µM) | 430 to 1130 | < 1 | 2.34 | –
O=c1c(O)c(-c2ccc(O)c(O)c2)oc2cc(O)cc(O)c12 [QUERCETIN] | – | – | – | – | 17500 | – | – | –
CCCCCCCCCCCCCCC[C@@H]1C[C@@]2(O)CC(=O)C=C[C@@]2(O)O1 | 2.81 | 0.37 to 0.97 (≈ 0.972 to 2.55 µM) | 1.44 to 3.77 (≈ 3.78 to 9.91 µM) | 1.04 to 2.73 (≈ 2.73 to 7.17 µM) | 690 to 1810 | < 1 | 1.51 | –
